pIC50: −log10 of the molar value. Active and inactive are the calls of the source. The rule behind the calls is not given here.
Columns and labels:
[1] = target: T1, Glucagon receptor (Homo sapiens, UniProt P47871); experiment: Antagonist activity at human GCGR expressed in CHO cells assessed as inhibition of glucagon-induced cAMP accumulation; type: functional, cell-based
Summary of the method: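 Inhibition of glucagon-induced cAMP accumulation in CHO cells transfected with human GCGR; IC50 derived, n given where replicated.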

[2] = target: T2, Gastric inhibitory polypeptide receptor (Homo sapiens, UniProt P48546); experiment: Antagonist activity at human GIPR expressed in CHO cells assessed as inhibition of glucagon-induced cAMP accumulation; type: functional, cell-based
T2 sequence (P48546 whole entry): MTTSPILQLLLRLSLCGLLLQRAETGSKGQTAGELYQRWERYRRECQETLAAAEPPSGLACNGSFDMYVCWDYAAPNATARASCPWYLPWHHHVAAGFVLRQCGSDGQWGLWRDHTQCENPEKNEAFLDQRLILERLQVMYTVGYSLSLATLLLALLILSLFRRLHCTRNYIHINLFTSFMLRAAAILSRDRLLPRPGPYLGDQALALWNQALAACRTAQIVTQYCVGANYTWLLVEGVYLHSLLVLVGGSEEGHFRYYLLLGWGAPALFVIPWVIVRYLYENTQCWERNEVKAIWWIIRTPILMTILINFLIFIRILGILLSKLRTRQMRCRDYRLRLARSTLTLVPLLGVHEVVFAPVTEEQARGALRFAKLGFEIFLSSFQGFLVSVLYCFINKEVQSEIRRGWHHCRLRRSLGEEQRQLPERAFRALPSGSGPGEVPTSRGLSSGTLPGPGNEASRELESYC

[3] = target: T1, Glucagon receptor; experiment: Displacement of [125I]glucagon from human GCGR expressed in CHO cells; type: cell-based
Summary of the method: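 Binding inhibition of 125I-glucagon to human GCGR expressed in CHO cell membranes; IC50 reported, n given where replicated.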

[4] = target: T3, Gastric inhibitory polypeptide receptor (Homo sapiens) (UniProt P48546); experiment: Antagonist activity at human GIPR expressed in CHO cells assessed as inhibition of glucagon-induced cAMP accumulation at 10 uM; type: functional, cell-based
T3 sequence (whole entry): T2 sequence (P48546 whole entry)

[5] = test system: Mus musculus; experiment: Antidiabetic activity in transgenic mouse expressing human GCGR assessed as inhibition of glucagon-induced blood glucose excursion at 10 mg/kg, po administered 60 mins before glucagon challenge measured after 48 mins; type: functional, organism-based; set-up: dose 10 mg/kg
Summary of the method: (§1)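 hGCGR transgenic mice (only functional receptor is human GCGR), 9 per group, given compound orally, then glucagon 15 µg/kg IP 60 min later (one arm dosed 30 mpk three hours before challenge); blood glucose monitored at 12, 24, 36 and 48 min after glucagon.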

[6] = test system: Mus musculus; experiment: Antidiabetic activity in transgenic mouse expressing human GCGR assessed as inhibition of glucagon-induced blood glucose excursion at 30 mg/kg, po administered 60 mins before glucagon challenge measured after 48 mins; type: functional, organism-based; set-up: dose 30 mg/kg; summary of the method: as §1
[7] = Half life in po dosed mouse; type: ADME, organism-based; settings: in vivo
[8] = test system: Mus musculus; experiment: Dose normalized AUC in po dosed mouse; type: ADME, organism-based; settings: in vivo
[9] = Blood clearance in po dosed mouse; type: ADME, organism-based

T1 sequence (P47871 whole entry): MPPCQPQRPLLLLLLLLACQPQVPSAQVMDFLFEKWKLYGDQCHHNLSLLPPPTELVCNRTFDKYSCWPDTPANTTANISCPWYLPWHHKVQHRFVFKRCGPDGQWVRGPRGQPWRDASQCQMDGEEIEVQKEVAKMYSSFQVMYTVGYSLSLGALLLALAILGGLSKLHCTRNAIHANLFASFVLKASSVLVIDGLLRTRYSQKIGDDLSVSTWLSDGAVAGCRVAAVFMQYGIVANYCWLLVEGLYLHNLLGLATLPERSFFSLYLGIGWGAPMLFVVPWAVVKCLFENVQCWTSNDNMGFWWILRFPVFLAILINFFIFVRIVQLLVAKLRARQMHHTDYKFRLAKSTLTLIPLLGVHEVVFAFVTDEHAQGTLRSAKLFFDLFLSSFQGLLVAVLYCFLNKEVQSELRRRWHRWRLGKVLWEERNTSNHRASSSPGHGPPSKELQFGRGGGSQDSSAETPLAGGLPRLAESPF

SMILES	pIC50 [2]	pIC50 [3]	inhibition [4]	also measured
CC(C)(C)[C@H]1CC[C@H](N(Cc2ccc(C(=O)NCCC(=O)O)cc2)C(=O)Nc2ccc(OC(F)(F)F)cc2)CC1	5.89	7.68	–	pIC50 [1]: 6.85
O=C(O)CCNC(=O)c1ccc(Cc2cc(-c3ccc(OC(F)(F)F)cc3)nn2C2CCCCC2)cc1	–	5.54	39%	–
O=C(O)CCNC(=O)c1ccc(Cc2cc(-c3ccc(OC(F)(F)F)cc3)n(C3CCCCC3)n2)cc1	–	5.77	–	–
CC(c1ccc(Cl)cc1)c1cc(-c2ccc(OC(F)(F)F)cc2)n(Cc2ccc(C(=O)NCCC(=O)O)cc2)n1 (stereo unspecified)	–	5.62	0%	–
CS(=O)(=O)c1ccc(-c2cc(-c3ccc(OC(F)(F)F)cc3)n(Cc3ccc(C(=O)Nc4nnn[nH]4)cc3)n2)cc1	–	6.24	–	–
O=C(Nc1nn[nH]n1)c1cccc(Cn2nc(-c3ccc(OC(F)(F)F)cc3)cc2-c2ccc(OC(F)(F)F)cc2)c1	–	5.96	2%	–
CC(C)(C)[C@H]1CC[C@H](c2cc(-c3ccc(OC(F)(F)F)cc3)nn2Cc2ccc(C(=O)NCCC(=O)O)cc2)CC1	–	6.32	6%	–
O=C(Nc1nn[nH]n1)c1ccc(Cn2nc(C3CCCCC3)cc2-c2ccc(OC(F)(F)F)cc2)cc1	6.04	6.09	–	–
CS(=O)(=O)c1ccc(-c2cc(-c3ccc(OC(F)(F)F)cc3)n(Cc3ccc(C(=O)Nc4nn[nH]n4)cc3)n2)cc1	–	–	45%	–
CC(c1ccc(Cl)cc1)c1cc(-c2ccc(OC(F)(F)F)cc2)nn1Cc1ccc(C(=O)Nc2nn[nH]n2)cc1 (stereo unspecified)	–	6.28	21%	–
O=C(NCc1nn[nH]n1)c1ccc(Cn2nc(-c3cc(Cl)cc(Cl)c3)cc2-c2ccc(OC(F)(F)F)cc2)cc1	–	–	–	inhibition [5]: inactive
O=C(O)CCNC(=O)c1ccc(Cc2cnn(-c3ccc(OC(F)(F)F)cc3)c2C2CCCCC2)cc1	< 4.60	5.14	–	–
O=C(Nc1nnn[nH]1)c1ccc(Cn2nc(-c3ccc(OC(F)(F)F)cc3)cc2-c2cc(Cl)cc(Cl)c2)cc1	5.52	7.44	–	pIC50 [1]: 7.46
CC(C)(C)[C@H]1CC[C@H](c2cc(-c3ccc(OC(F)(F)F)cc3)nn2Cc2ccc(C(=O)Nc3nn[nH]n3)cc2)CC1	–	–	–	inhibition [5]: Active; inhibition [6]: Active
O=C(Nc1nn[nH]n1)c1ccc(Cn2nc(-c3ccc(OC(F)(F)F)cc3)cc2-c2ccc(OC(F)(F)F)cc2)cc1	–	7.37	46%	pIC50 [1]: 7.33; inhibition [5]: Active; inhibition [6]: Active
CS(=O)(=O)c1ccc(-c2cc(-c3ccc(OC(F)(F)F)cc3)n(Cc3ccc(C(=O)NCCC(=O)O)cc3)n2)cc1	–	5.57	43%	–
CC(c1ccc(Cl)cc1)c1cc(-c2ccc(OC(F)(F)F)cc2)n(Cc2ccc(C(=O)Nc3nn[nH]n3)cc2)n1 (stereo unspecified)	–	6.37	20%	–
CS(=O)(=O)c1ccc(-c2cc(-c3ccc(OC(F)(F)F)cc3)nn2Cc2ccc(C(=O)Nc3nn[nH]n3)cc2)cc1	–	–	36%	–
CC(c1ccc(C(=O)Nc2nnn[nH]2)cc1)n1nc(-c2ccc(OC(F)(F)F)cc2)cc1-c1ccc(OC(F)(F)F)cc1 (stereo unspecified)	5.22	6.89	–	–
O=C(O)CCNC(=O)c1ccc(Cn2nc(-c3ccc(OC(F)(F)F)cc3)cc2-c2cc(Cl)cc(Cl)c2)cc1	–	7.02	21%	pIC50 [1]: 6.64
O=C(NCc1nnn[nH]1)c1ccc(Cn2nc(-c3cc(Cl)cc(Cl)c3)cc2-c2ccc(OC(F)(F)F)cc2)cc1	< 5.00	6.92	–	–
O=C(NC[C@@H](O)C(=O)O)c1ccc(Cn2nc(-c3cc(Cl)cc(Cl)c3)cc2-c2ccc(OC(F)(F)F)cc2)cc1	< 4.60	7.55	–	–

SMILES	pIC50 [2]	pIC50 [3]	inhibition [4]	also measured
O=C(O)CCCNC(=O)c1cccc(Cn2nc(-c3ccc(OC(F)(F)F)cc3)cc2-c2ccc(OC(F)(F)F)cc2)c1	–	5.96	49%	–
O=C(Nc1nn[nH]n1)c1ccc(Cc2cc(-c3ccc(OC(F)(F)F)cc3)n(C3CCCCC3)n2)cc1	–	5.54	50%	–
O=C(O)CCNC(=O)c1ccc(Cc2cn(-c3ccc(OC(F)(F)F)cc3)nc2C2CCCCC2)cc1	5.13	5.92	–	–
O=C(Nc1nn[nH]n1)c1ccc(Cc2cc(-c3ccc(OC(F)(F)F)cc3)nn2C2CCCCC2)cc1	–	5.38	42%	–
CN(CCC(=O)O)C(=O)c1ccc(Cn2nc(-c3ccc(OC(F)(F)F)cc3)cc2-c2ccc(OC(F)(F)F)cc2)cc1	–	5.14	9%	–
O=C(O)CCNC(=O)c1ccc(Cn2nc(-c3ccc(OC(F)(F)F)cc3)cc2C2CCCCC2)cc1	5.55	5.42	–	–
O=C(O)CNC(=O)c1ccc(Cn2nc(-c3ccc(OC(F)(F)F)cc3)cc2-c2ccc(OC(F)(F)F)cc2)cc1	–	5.52	-3%	pIC50 [1]: 5.89
O=C(Nc1nn[nH]n1)c1ccc(Cc2cnn(-c3ccc(OC(F)(F)F)cc3)c2C2CCCCC2)cc1	< 4.70	4.80	–	–
O=C(O)CNC(=O)c1cccc(Cn2nc(-c3ccc(OC(F)(F)F)cc3)cc2-c2ccc(OC(F)(F)F)cc2)c1	–	5.54	34%	–
O=C(O)CCNC(=O)c1cccc(Cn2nc(-c3ccc(OC(F)(F)F)cc3)cc2-c2ccc(OC(F)(F)F)cc2)c1	–	6.48	73%	–
O=C(Nc1nn[nH]n1)c1ccc(Cn2nc(-c3cc(Cl)cc(Cl)c3)cc2-c2ccc(OC(F)(F)F)cc2)cc1	–	–	–	inhibition [5]: inactive; inhibition [6]: Active
CC(c1ccc(C(=O)NCCC(=O)O)cc1)n1nc(-c2ccc(OC(F)(F)F)cc2)cc1-c1ccc(OC(F)(F)F)cc1 (stereo unspecified)	–	6.60	46%	–
CC(C)(C)[C@H]1CC[C@H](N(Cc2ccc(C(=O)Nc3nn[nH]n3)cc2)C(=O)Nc2ccc(OC(F)(F)F)cc2)CC1	7.35	8.49	–	pIC50 [1]: 7.34
CS(=O)(=O)c1ccc(-c2cc(-c3ccc(OC(F)(F)F)cc3)nn2Cc2ccc(C(=O)NCCC(=O)O)cc2)cc1	–	5.92	31%	–
O=C(O)CCCNC(=O)c1ccc(Cn2nc(-c3ccc(OC(F)(F)F)cc3)cc2-c2ccc(OC(F)(F)F)cc2)cc1	–	5.96	15%	–
CC(C)(C)[C@H]1CC[C@H](c2cc(-c3ccc(OC(F)(F)F)cc3)nn2Cc2ccc(C(=O)Nc3nnn[nH]3)cc2)CC1	5.24	7.20	–	pIC50 [1]: 6.77
O=C(Nc1nnn[nH]1)c1ccc(Cc2cn(-c3ccc(OC(F)(F)F)cc3)nc2C2CCCCC2)cc1	< 5.00	5.28	–	–
CS(=O)(=O)c1ccc(-c2cc(-c3ccc(OC(F)(F)F)cc3)nn2Cc2ccc(C(=O)Nc3nnn[nH]3)cc2)cc1	–	6.66	–	–
CC(c1ccc(Cl)cc1)c1cc(-c2ccc(OC(F)(F)F)cc2)nn1Cc1ccc(C(=O)NCCC(=O)O)cc1 (stereo unspecified)	–	6.14	22%	–
O=C(Nc1nn[nH]n1)c1ccc(Cn2nc(-c3ccc(OC(F)(F)F)cc3)cc2C2CCCCC2)cc1	5.68	6.92	–	pIC50 [1]: 6.80; half-life [7]: 162 min; AUC [8]: 1.5 µM·kg·h/mg; CL/F [9]: 8.2 mL/min/kg
O=C(Nc1nnn[nH]1)c1ccc(Cn2nc(-c3cc(Cl)cc(Cl)c3)cc2-c2ccc(OC(F)(F)F)cc2)cc1	5.15	7.41	–	pIC50 [1]: 7.36
O=C(O)CCNC(=O)c1ccc(Cn2nc(-c3ccc(OC(F)(F)F)cc3)cc2-c2ccc(OC(F)(F)F)cc2)cc1	–	6.31	–	pIC50 [1]: 6.43

From ChEMBL document CHEMBL1641377, “Discovery of novel, potent, selective, and orally active human glucagon receptor antagonists containing a pyrazole core” (Bioorg Med Chem Lett, 2011)
